In brackets after ≈: the same amount, converted by molar mass. Activity calls are given as the source filed them. The calls are words filed in the database; no cut-off is given here.
Columns and labels:
Pseudomonas aeruginosa [1] = assay: Antimicrobial activity against Pseudomonas aeruginosa PAO1 by broth microdilution method; format: functional
Outline: (§1)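 Broth microdilution MICs of ceftazidime, aztreonam and piperacillin in 100 μl cation-adjusted Mueller-Hinton broth, with or without NagZ inhibitor PUGNAc at 0.5 mM or 5 mM; measurements in triplicate.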

Pseudomonas aeruginosa [2] = assay: Antimicrobial activity against ampD::lox gene-deficient Pseudomonas aeruginosa PAO1 by broth microdilution method; format: functional; outline: as §1
Pseudomonas aeruginosa [3] = assay: Antimicrobial activity against dacB::lox gene-deficient Pseudomonas aeruginosa PAO1 by broth microdilution method; format: functional; outline: as §1
Pseudomonas aeruginosa [4] = assay: Antimicrobial activity against ampD::lox gene-deficient Pseudomonas aeruginosa PAO1 harboring dacB gene by broth microdilution method; format: functional; outline: as §1
Pseudomonas aeruginosa [5] = assay: Antimicrobial activity against Pseudomonas aeruginosa PAO1 by broth microdilution method in presence of 0.5 mM NagZ inhibitor PUGNAc; format: functional; outline: as §1
Pseudomonas aeruginosa [6] = assay: Antimicrobial activity against ampD::lox gene-deficient Pseudomonas aeruginosa PAO1 by broth microdilution method in presence of 0.5 mM NagZ inhibitor PUGNAc; format: functional; outline: as §1
Pseudomonas aeruginosa [7] = assay: Antimicrobial activity against dacB::lox gene-deficient Pseudomonas aeruginosa PAO1 by broth microdilution method in presence of 0.5 mM NagZ inhibitor PUGNAc; format: functional; outline: as §1
Pseudomonas aeruginosa [8] = assay: Antimicrobial activity against ampD::lox gene-deficient Pseudomonas aeruginosa PAO1 harboring dacB gene by broth microdilution method in presence of 0.5 mM NagZ inhibitor PUGNAc; format: functional
Outline: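 MICs of ceftazidime, aztreonam and piperacillin determined by broth microdilution in cation-adjusted Mueller-Hinton broth, with 0.5 mM of the N-acetyl-β-glucosaminidase (NagZ) inhibitor PUGNAc added alongside the β-lactam and untreated controls run in parallel; all measurements performed in triplicate.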

Pseudomonas aeruginosa [9] = assay: Antimicrobial activity against Pseudomonas aeruginosa PAO1 by broth microdilution method in presence of 5 mM NagZ inhibitor PUGNAc; format: functional; outline: as §1
Pseudomonas aeruginosa [10] = assay: Antimicrobial activity against ampD::lox gene-deficient Pseudomonas aeruginosa PAO1 by broth microdilution method in presence of 5 mM NagZ inhibitor PUGNAc; format: functional; outline: as §1
Pseudomonas aeruginosa [11] = assay: Antimicrobial activity against dacB::lox gene-deficient Pseudomonas aeruginosa PAO1 by broth microdilution method in presence of 5 mM NagZ inhibitor PUGNAc; format: functional; outline: as §1
Pseudomonas aeruginosa [12] = assay: Antimicrobial activity against ampD::lox gene-deficient Pseudomonas aeruginosa PAO1 harboring dacB gene by broth microdilution method in presence of 5 mM NagZ inhibitor PUGNAc; format: functional; outline: as §1
Pseudomonas aeruginosa [13] = assay: Antimicrobial activity against Pseudomonas aeruginosa PAO1 at 1 ug/ml; format: functional, organism-based
Outline: (§2)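 Population analysis: serial dilutions of overnight MH broth cultures plated on MH agar with 0, 0.5, 1, 2, 4, 8 or 16 μg/ml ceftazidime; colonies counted after 24 h as CFU at each concentration; triplicate, mean ± standard deviation.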

Pseudomonas aeruginosa [14] = assay: Antimicrobial activity against nagZ::lox gene-deficient Pseudomonas aeruginosa PAO1 at 1 ug/ml; format: functional, organism-based; outline: as §2
Pseudomonas aeruginosa [15] = assay: Antimicrobial activity against Pseudomonas aeruginosa PAO1 by Etest method; format: functional
Outline: (§3)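 MICs read from Etest strips on Mueller-Hinton agar per manufacturer's instructions; agents ceftazidime, cefepime, aztreonam, piperacillin, piperacillin-tazobactam, imipenem and meropenem.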

Pseudomonas aeruginosa [16] = assay: Antimicrobial activity against nagZ::lox gene-deficient Pseudomonas aeruginosa PAO1 by Etest method; format: functional; outline: as §3
Pseudomonas aeruginosa [17] = assay: Antimicrobial activity against ampD::lox gene-deficient Pseudomonas aeruginosa PAO1 by Etest method; format: functional; outline: as §3
Pseudomonas aeruginosa [18] = assay: Antimicrobial activity against ampD::lox and nagZ::lox gene-deficient Pseudomonas aeruginosa PAO1 by Etest method; format: functional; outline: as §3
Pseudomonas aeruginosa [19] = assay: Antimicrobial activity against dacB::lox gene-deficient Pseudomonas aeruginosa PAO1 by Etest method; format: functional; outline: as §3
Pseudomonas aeruginosa [20] = assay: Antimicrobial activity against ampD::lox gene-deficient Pseudomonas aeruginosa PAO1 harboring dacB gene by Etest method; format: functional; outline: as §3
Pseudomonas aeruginosa [21] = assay: Antimicrobial activity against ampD::lox and nagZ::lox gene-deficient Pseudomonas aeruginosa PAO1 harboring dacB gene by Etest method; format: functional; outline: as §3
Pseudomonas aeruginosa [22] = assay: Antimicrobial activity against ampD::lox, ampDh2::lox and ampDh3::lox gene-deficient Pseudomonas aeruginosa PAO1 by Etest method; format: functional
Outline: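 Etest strips on Mueller-Hinton agar, read per manufacturer's recommendations; P. aeruginosa PAO1 triple mutant deficient in ampD, ampDh2 and ampDh3 (lox deletions). Agents tested by Etest: ceftazidime, cefepime, aztreonam, piperacillin, piperacillin-tazobactam, imipenem, meropenem.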

Pseudomonas aeruginosa [23] = assay: Antimicrobial activity against ampD::lox, ampDh2::lox,ampDh3::lox and nagZ::lox gene-deficient Pseudomonas aeruginosa PAO1 by Etest method; format: functional; outline: as §3
Pseudomonas aeruginosa [24] = assay: Antimicrobial activity against ampR::lox gene-deficient Pseudomonas aeruginosa PAO1 by Etest method; format: functional; outline: as §3
Pseudomonas aeruginosa [25] = assay: Antimicrobial activity against ampC::lox gene-deficient Pseudomonas aeruginosa PAO1 by Etest method; format: functional; outline: as §3
Pseudomonas aeruginosa [26] = assay: Antimicrobial activity against dacB::lox and nagZ::lox gene-deficient Pseudomonas aeruginosa PAO1 by Etest method; format: functional; outline: as §3

SMILES: CC(C)(O/N=C(\C(=O)N[C@@H]1C(=O)N2C(C(=O)[O-])=C(C[n+]3ccccc3)CS[C@H]12)c1csc(N)n1)C(=O)O [CEFTAZIDIME]
- MIC (Pseudomonas aeruginosa [1]): 2 µg/mL (≈ 3.66 µM)
- MIC (Pseudomonas aeruginosa [2]): 8 µg/mL (≈ 14.6 µM)
- MIC (Pseudomonas aeruginosa [3]): 24 µg/mL (≈ 43.9 µM)
- MIC (Pseudomonas aeruginosa [4]): 96 µg/mL (≈ 176 µM)
- MIC (Pseudomonas aeruginosa [5]): 2 µg/mL
- MIC (Pseudomonas aeruginosa [6]): 4 µg/mL
- MIC (Pseudomonas aeruginosa [7]): 8 µg/mL
- MIC (Pseudomonas aeruginosa [8]): 64 µg/mL
- MIC (Pseudomonas aeruginosa [9]): 2 µg/mL
- MIC (Pseudomonas aeruginosa [10]): 4 µg/mL
- MIC (Pseudomonas aeruginosa [11]): 6 µg/mL
- MIC (Pseudomonas aeruginosa [12]): 64 µg/mL
- Activity (Pseudomonas aeruginosa [13]): Active
- Activity (Pseudomonas aeruginosa [14]): Active
- MIC (Pseudomonas aeruginosa [15]): 1.5 µg/mL (≈ 2.74 µM)
- MIC (Pseudomonas aeruginosa [16]): 1 µg/mL (≈ 1.83 µM)
- MIC (Pseudomonas aeruginosa [17]): 8 µg/mL (≈ 14.6 µM)
- MIC (Pseudomonas aeruginosa [18]): 2 µg/mL (≈ 3.66 µM)
- MIC (Pseudomonas aeruginosa [19]): 24 µg/mL (≈ 43.9 µM)
- MIC (Pseudomonas aeruginosa [20]): 96 µg/mL (≈ 176 µM)
- MIC (Pseudomonas aeruginosa [21]): 4 µg/mL (≈ 7.32 µM)
- MIC (Pseudomonas aeruginosa [22]): 32 µg/mL (≈ 58.5 µM)
- MIC (Pseudomonas aeruginosa [23]): 3 µg/mL (≈ 5.49 µM)
- MIC (Pseudomonas aeruginosa [24]): 2 µg/mL (≈ 3.66 µM)
- MIC (Pseudomonas aeruginosa [25]): 1 µg/mL (≈ 1.83 µM)

SMILES: C[C@@H](O)[C@H]1C(=O)N2C(C(=O)O)=C(S[C@@H]3CN[C@H](C(=O)N(C)C)C3)[C@H](C)[C@H]12 [MEROPENEM]
- MIC (Pseudomonas aeruginosa [15]): 0.38 µg/mL (≈ 0.991 µM)
- MIC (Pseudomonas aeruginosa [16]): 0.38 µg/mL (≈ 0.991 µM)
- MIC (Pseudomonas aeruginosa [17]): 1 µg/mL (≈ 2.61 µM)
- MIC (Pseudomonas aeruginosa [18]): 0.5 µg/mL (≈ 1.3 µM)
- MIC (Pseudomonas aeruginosa [19]): 0.5 µg/mL (≈ 1.3 µM)
- MIC (Pseudomonas aeruginosa [26]): 0.38 µg/mL (≈ 0.991 µM)
- MIC (Pseudomonas aeruginosa [20]): 1.5 µg/mL (≈ 3.91 µM)
- MIC (Pseudomonas aeruginosa [21]): 0.5 µg/mL (≈ 1.3 µM)
- MIC (Pseudomonas aeruginosa [22]): 1 µg/mL (≈ 2.61 µM)
- MIC (Pseudomonas aeruginosa [23]): 1 µg/mL (≈ 2.61 µM)
- MIC (Pseudomonas aeruginosa [24]): 0.25 µg/mL (≈ 0.652 µM)
- MIC (Pseudomonas aeruginosa [25]): 0.25 µg/mL (≈ 0.652 µM)

SMILES: CO/N=C(\C(=O)N[C@@H]1C(=O)N2C(C(=O)[O-])=C(C[N+]3(C)CCCC3)CS[C@H]12)c1csc(N)n1 [CEFEPIME]
- MIC (Pseudomonas aeruginosa [15]): 1.5 µg/mL (≈ 3.12 µM)
- MIC (Pseudomonas aeruginosa [16]): 1.5 µg/mL (≈ 3.12 µM)
- MIC (Pseudomonas aeruginosa [18]): 1.5 µg/mL (≈ 3.12 µM)
- MIC (Pseudomonas aeruginosa [19]): 12 µg/mL (≈ 25 µM)
- MIC (Pseudomonas aeruginosa [20]): 48 µg/mL (≈ 99.9 µM)
- MIC (Pseudomonas aeruginosa [21]): 3 µg/mL (≈ 6.24 µM)
- MIC (Pseudomonas aeruginosa [23]): 3 µg/mL (≈ 6.24 µM)
- MIC (Pseudomonas aeruginosa [24]): 2 µg/mL (≈ 4.16 µM)
- MIC (Pseudomonas aeruginosa [25]): 1 µg/mL (≈ 2.08 µM)

SMILES: C[C@H]1[C@H](NC(=O)/C(=N\OC(C)(C)C(=O)O)c2csc(N)n2)C(=O)N1S(=O)(=O)O [AZTREONAM]
- MIC (Pseudomonas aeruginosa [1]): 3 µg/mL (≈ 6.89 µM)
- MIC (Pseudomonas aeruginosa [2]): 6 µg/mL (≈ 13.8 µM)
- MIC (Pseudomonas aeruginosa [3]): 12 µg/mL (≈ 27.6 µM)
- MIC (Pseudomonas aeruginosa [4]): 32 µg/mL (≈ 73.5 µM)
- MIC (Pseudomonas aeruginosa [5]): 3 µg/mL
- MIC (Pseudomonas aeruginosa [6]): 3 µg/mL
- MIC (Pseudomonas aeruginosa [7]): 4 µg/mL
- MIC (Pseudomonas aeruginosa [8]): 32 µg/mL
- MIC (Pseudomonas aeruginosa [9]): 3 µg/mL
- MIC (Pseudomonas aeruginosa [10]): 3 µg/mL
- MIC (Pseudomonas aeruginosa [11]): 3 µg/mL
- MIC (Pseudomonas aeruginosa [12]): 24 µg/mL
- MIC (Pseudomonas aeruginosa [16]): 4 µg/mL (≈ 9.19 µM)
- MIC (Pseudomonas aeruginosa [17]): 12 µg/mL (≈ 27.6 µM)
- MIC (Pseudomonas aeruginosa [19]): 24 µg/mL (≈ 55.1 µM)
- MIC (Pseudomonas aeruginosa [20]): 64 µg/mL (≈ 147 µM)
- MIC (Pseudomonas aeruginosa [22]): 32 µg/mL (≈ 73.5 µM)
- MIC (Pseudomonas aeruginosa [23]): 8 µg/mL (≈ 18.4 µM)
- MIC (Pseudomonas aeruginosa [24]): 4 µg/mL (≈ 9.19 µM)
- MIC (Pseudomonas aeruginosa [25]): 2 µg/mL (≈ 4.59 µM)

SMILES: C[C@@H](O)[C@H]1C(=O)N2C(C(=O)O)=C(SCCNC=N)C[C@H]12 [IMIPENEM ANHYDROUS]
- MIC (Pseudomonas aeruginosa [15]): 2 µg/mL (≈ 6.68 µM)
- MIC (Pseudomonas aeruginosa [16]): 1 µg/mL (≈ 3.34 µM)
- MIC (Pseudomonas aeruginosa [17]): 2 µg/mL (≈ 6.68 µM)
- MIC (Pseudomonas aeruginosa [18]): 1 µg/mL (≈ 3.34 µM)
- MIC (Pseudomonas aeruginosa [19]): 2 µg/mL (≈ 6.68 µM)
- MIC (Pseudomonas aeruginosa [20]): 2 µg/mL (≈ 6.68 µM)
- MIC (Pseudomonas aeruginosa [21]): 1 µg/mL (≈ 3.34 µM)
- MIC (Pseudomonas aeruginosa [22]): 2 µg/mL (≈ 6.68 µM)
- MIC (Pseudomonas aeruginosa [23]): 1.5 µg/mL (≈ 5.01 µM)
- MIC (Pseudomonas aeruginosa [24]): 0.5 µg/mL (≈ 1.67 µM)
- MIC (Pseudomonas aeruginosa [25]): 0.5 µg/mL (≈ 1.67 µM)

— ChEMBL document CHEMBL1687765, “NagZ inactivation prevents and reverts beta-lactam resistance, driven by AmpD and PBP 4 mutations, in Pseudomonas aeruginosa” (2010)
